In ChEMBL document CHEMBL4825685, “Structure activity relationship (SAR) study identifies a quinoxaline urea analog that modulates IKKβ phosphorylation for pancreatic cancer therapy” (Eur J Med Chem, 2021):
One block for each molecule: values may come before it. Active and inactive are the calls of the source. No cut-off for these calls is given here.

Tests used:
MIA PaCa-2 [1] = test: Induction of apoptosis in human MIA PaCa-2 cells assessed as increase in caspase 3/7 activation at 10 uM incubated for 24 hrs by Caspase-Glo assay; assay type: functional, cell-based
Procedure, shortened: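 MiaPaCa2 cells (2.5 × 10⁴/well) attached overnight, then treated 24 h at 0.1% final DMSO. alamarBlue added at 21 h for 3 h and fluorescence read at 560/590. Caspase-Glo luminescence read 2 h later. Luminescence ×100/fluorescence normalized to DMSO average, n = 3.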

[2] = target: T1, Inhibitor of nuclear factor kappa-B kinase subunit beta (Homo sapiens, UniProt O14920); test: Inhibition of TNFalpha-induced IKKbeta mediated NF-kappaB activation in human Pancreatic cancer cells by luciferase reporter gene assay; set-up: species or system Pancreatic cancer cell
T1 sequence (O14920 whole entry): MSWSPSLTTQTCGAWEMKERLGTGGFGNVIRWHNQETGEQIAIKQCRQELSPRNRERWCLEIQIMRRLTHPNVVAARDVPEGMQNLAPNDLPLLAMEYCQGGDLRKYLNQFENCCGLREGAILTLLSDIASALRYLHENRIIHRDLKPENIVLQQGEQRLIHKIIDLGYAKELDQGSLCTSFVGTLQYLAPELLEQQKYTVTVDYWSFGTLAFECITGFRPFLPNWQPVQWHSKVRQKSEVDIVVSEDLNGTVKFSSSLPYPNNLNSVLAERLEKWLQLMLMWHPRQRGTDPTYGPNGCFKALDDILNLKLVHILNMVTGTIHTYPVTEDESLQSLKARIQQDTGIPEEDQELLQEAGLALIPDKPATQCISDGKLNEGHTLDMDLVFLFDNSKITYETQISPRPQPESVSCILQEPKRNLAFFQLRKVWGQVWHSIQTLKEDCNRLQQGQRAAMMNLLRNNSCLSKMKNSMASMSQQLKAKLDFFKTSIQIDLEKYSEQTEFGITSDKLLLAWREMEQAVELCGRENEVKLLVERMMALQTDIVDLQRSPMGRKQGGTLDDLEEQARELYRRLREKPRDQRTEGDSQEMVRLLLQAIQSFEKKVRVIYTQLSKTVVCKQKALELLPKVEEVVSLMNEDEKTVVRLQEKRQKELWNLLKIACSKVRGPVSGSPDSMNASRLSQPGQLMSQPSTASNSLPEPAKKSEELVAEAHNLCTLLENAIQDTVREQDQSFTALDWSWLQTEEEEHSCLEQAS

[3] = target: T2, Inhibitor of nuclear factor kappa-B kinase subunit beta (Homo sapiens) (UniProt O14920); test: Inhibition of IKKbeta phosphorylation in human Pancreatic cancer cells measured after 6 hr by Western blot analysis; details: Pancreatic cancer cell, dose 0.5-5 µM
T2 sequence (whole entry): T1 sequence (O14920 whole entry)
Procedure, shortened: (§1)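 T3M4 cells treated at 0.5–5.0 µM for 6 h, or at 5 µM for 0.5–24 h. Lysates (40 µg protein) run on 4–20% SDS-PAGE and transferred to PVDF. Blots probed for p-IKKβ and IKKβ with β-actin loading control, chemiluminescent detection.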

[4] = target: T2, Inhibitor of nuclear factor kappa-B kinase subunit beta (Homo sapiens); test: Inhibition of IKKbeta phosphorylation in human Pancreatic cancer cells at 5 uM by Western blot analysis; details: Pancreatic cancer cell, time hrs <=24, TDE = time-dependent effect; procedure, shortened: as §1
[5] = Antiproliferative activity against human T3M4 cells assessed as growth inhibition after 72 hrs by PrestoBlue dye based fluorescence assay; assay type: functional
MIA PaCa-2 [6] = test: Antiproliferative activity against human MIA PaCa-2 cells assessed as growth inhibition after 72 hrs by PrestoBlue dye based fluorescence assay; assay type: functional
MIA PaCa-2 [7] = test: Induction of cell death in human MIA PaCa-2 cells measured after 24 hrs by fluorescent microscopy; assay type: functional, cell-based
Procedure, shortened: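 MiaPaCa2 cells treated with 5 and 10 µM for 24 h, then stained with calcein-AM plus ethidium homodimer-1 for 30 min. Live and dead cells imaged by fluorescence microscopy. Dead/total cell ratio computed, n = 3. Two-way ANOVA with Bonferroni test.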

MIA PaCa-2 [8] = test: Anti-migration activity in human MIA PaCa-2 cells at 5 uM measured upto 48 hrs by microscopy based wound scratch method; assay type: functional, cell-based; details: time hrs <=48
[9] = Half life in CD1 mouse at 20 mg/kg, po measured up to 24 hrs measured by LC/MS-MS analysis; assay type: ADME, organism-based; details: in vivo
Procedure, shortened: (§2)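 Oral 20 mg/kg given in DMSO:PEG400:H2O 1:4:5. Mice killed at 0.083, 0.25, 0.5, 1, 2, 4, 8 and 24 h and plasma analysed by LC/MS/MS with a carbamazepine internal standard. Parameters derived by non-compartmental analysis.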

[10] = Half life in CD1 mouse at 10 mg/kg, iv measured up to 24 hrs measured by LC/MS-MS analysis; assay type: ADME, organism-based; details: in vivo
Procedure, shortened: (§3)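 Single intravenous 10 mg/kg dose in DMSO:PEG400:H2O 1:5:4. Mice killed at 0.083, 0.25, 0.5, 1, 2, 4, 8 and 24 h. Plasma levels measured by LC/MS/MS against a carbamazepine internal standard. Parameters derived by non-compartmental analysis.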

[11] = Tmax in CD1 mouse at 20 mg/kg, po measured up to 24 hrs measured by LC/MS-MS analysis; assay type: ADME, organism-based; details: in vivo; procedure, shortened: as §2
[12] = Cmax in CD1 mouse at 20 mg/kg, po measured up to 24 hrs measured by LC/MS-MS analysis; assay type: ADME, organism-based; set-up: route oral, dose 20 mg/kg, time <=24; details: in vivo; procedure, shortened: as §2
[13] = Cmax in CD1 mouse at 10 mg/kg, iv measured up to 24 hrs measured by LC/MS-MS analysis; assay type: ADME, organism-based; set-up: route intravenous, dose 10 mg/kg, time <=24; details: in vivo; procedure, shortened: as §3
[14] = AUClast in CD1 mouse at 20 mg/kg, po measured up to 24 hrs measured by LC/MS-MS analysis; assay type: ADME, organism-based; set-up: route oral, dose 20 mg/kg, time <=24; details: in vivo; procedure, shortened: as §2
[15] = AUClast in CD1 mouse at 10 mg/kg, iv measured up to 24 hrs measured by LC/MS-MS analysis; assay type: ADME, organism-based; set-up: route intravenous, dose 10 mg/kg, time <=24; details: in vivo; procedure, shortened: as §3
[16] = AUC (0 to infinity) in CD1 mouse at 20 mg/kg, po measured up to 24 hrs measured by LC/MS-MS analysis; assay type: ADME, organism-based; set-up: route oral, dose 20 mg/kg, time <=24; details: in vivo; procedure, shortened: as §2
[17] = AUC (0 to infinity) in CD1 mouse at 10 mg/kg, iv measured up to 24 hrs measured by LC/MS-MS analysis; assay type: ADME, organism-based; set-up: route intravenous, dose 10 mg/kg, time <=24; details: in vivo; procedure, shortened: as §3
[18] = MRT (0 to infinity) in CD1 mouse at 20 mg/kg, po measured up to 24 hrs measured by LC/MS-MS analysis; assay type: ADME, organism-based; details: in vivo; procedure, shortened: as §2
[19] = MRT (0 to infinity) in CD1 mouse at 10 mg/kg, iv measured up to 24 hrs measured by LC/MS-MS analysis; assay type: ADME, organism-based; details: in vivo; procedure, shortened: as §3
[20] = Volume of distribution at steady state in CD1 mouse at 10 mg/kg, iv measured up to 24 hrs measured by LC/MS-MS analysis; assay type: ADME, organism-based; details: in vivo, read-out: Vdss; procedure, shortened: as §3
[21] = Oral bioavailability in CD1 mouse at 20 mg/kg measured up to 24 hrs measured by LC/MS-MS analysis; assay type: ADME, organism-based; details: in vivo
Procedure, shortened: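 %F taken from oral (20 mg/kg, DMSO:PEG400:H2O 1:4:5) and intravenous (10 mg/kg, DMSO:PEG400:H2O 1:5:4) AUC0-∞. Plasma sampled from 0.083 to 24 h and quantified by LC/MS/MS with a carbamazepine internal standard. Non-compartmental analysis.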

MIA PaCa-2 [22] = test: Antitumor activity against human MIA PaCa-2 cells xenografted in Foxn1nu athymic nude mouse assessed as reduction in tumor volume at 40 mg/kg, po administered for 4 weeks by digital caliper method relative to control; assay type: functional; set-up: scale not given: the % may be the effect or the level left
Procedure, shortened: (§4)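 MiaPaCa2 cells (2.5 × 10⁶, with Matrigel 2:1) implanted s.c. in the left flank. Mice randomized at day 20, n = 6 per group. Compound given orally once daily; gemcitabine 15 mg/kg i.p. every 72 h where combined; vehicle 100 µl orally. Tumors measured by caliper every 3 days (1/2 × L × W²). Tumors weighed after sacrifice after day 27. Unpaired t-test.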

MIA PaCa-2 [23] = test: Antitumor activity against human MIA PaCa-2 cells xenografted in Foxn1nu athymic nude mouse assessed as reduction in tumor weight at 40 mg/kg, po administered for 4 weeks […] relative to control; assay type: functional; set-up: scale not given: the % may be the effect or the level left; procedure, shortened: as §4
MIA PaCa-2 [24] = test: Antitumor activity against human MIA PaCa-2 cells xenografted in Foxn1nu athymic nude mouse assessed as reduction in tumor weight at 40 mg/kg, po administered for 4 weeks in combination gemcitabine […]; assay type: functional; details: MIA PaCa-2, po, 672 h; procedure, shortened: as §4
MIA PaCa-2 [25] = test: Antitumor activity against human MIA PaCa-2 cells xenografted in Foxn1nu athymic nude mouse assessed as reduction in tumor volume at 40 mg/kg, po administered for 4 weeks in combination gemcitabine by digital caliper method relative to control; assay type: functional; details: MIA PaCa-2, po, 672 h; procedure, shortened: as §4
MIA PaCa-2 [26] = test: Antitumor activity against human MIA PaCa-2 cells xenografted in Foxn1nu athymic nude mouse assessed as reduction in proliferation index at 40 mg/kg, po administered for 4 weeks by Ki67 staining based assay; assay type: functional, organism-based
Procedure, shortened: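 Same xenograft and dosing design. Formalin-fixed paraffin sections (5 µm) stained with anti-Ki-67. Percentage of Ki-67-positive cells counted in 4 fields per tumor, n = 5. Unpaired t-test.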

Mus musculus = test: In vivo inhibition of IKKbeta in Foxn1nu athymic nude mouse xenografted with human MIA PaCa-2 cells assessed as reduction in p-IKKbeta level at 40 mg/kg, po administered for 4 weeks by immunohistochemistry analysis; assay type: functional, organism-based
Procedure, shortened: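 Same xenograft tissue. Paraffin sections antigen-retrieved in citrate pH 6.0 and stained with p-IKKβ antibody overnight at 4 °C, then HRP secondary. Histoscore (0–15) = proportion score × intensity score (0–3), n = 5. Unpaired t-test.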

Compound: Cn1cc(-c2cnc3ccc(NC(=O)Nc4cccc(OC(F)(F)F)c4)cc3n2)cn1
- Activity (MIA PaCa-2 [1]): inactive

Compound: Cn1cc(-c2cnc3ccc(NC(=O)Nc4cccc(C(F)(F)F)c4)cc3n2)cn1
- Activity (MIA PaCa-2 [1]): inactive

Compound: Cc1ccc2nc(NCCN)c3ncc(C)n3c2c1
- Activity (MIA PaCa-2 [1]): inactive

- IC50 [2]: 3300 nM
- inhibition [3]: Dose-Dependent Effect
- inhibition [4]: Tde
- GI50 (MIA PaCa-2 [6]): 2800 nM
- half-life [9]: 2.5 h
- half-life [10]: 2.7 h
- Tmax [11]: 6 h
- Cmax [12]: 700 ng/mL
- Cmax [13]: 5980 ng/mL
- AUC(0-t) at 24 h [14]: 7990 ng·h/mL
- AUC(0-t) at 24 h [15]: 20300 ng·h/mL
- AUC(0-inf) [16]: 8010 ng·h/mL
- AUC(0-inf) [17]: 22800 ng·h/mL
- MRT inf [18]: 6.3 h
- MRT inf [19]: 4.5 h
- Vd [20]: 2 L/kg
- bioavailability [21]: 17.6%
Compound: Cn1cc(-c2cnc3ccc(NC(=O)Nc4cccc(C(F)(F)F)c4F)cc3n2)cn1
- Activity (MIA PaCa-2 [1]): Active
- GI50 [5]: 1700 nM
- Activity (MIA PaCa-2 [7]): Dose-Dependent Effect
- Activity (MIA PaCa-2 [8]): Active
- Activity (MIA PaCa-2 [22]): 75%
- Activity (MIA PaCa-2 [23]): 75%
- inhibition in vivo at 40 mg/kg (MIA PaCa-2 [24]): > 90%
- inhibition in vivo at 40 mg/kg (MIA PaCa-2 [25]): > 90%
- Activity (MIA PaCa-2 [26]): Active
- Activity (Mus musculus): Active

Compound: Cc1cc(NC(=O)Nc2ccc3ncc(-c4cnn(C)c4)nc3c2)ccc1F
- Activity (MIA PaCa-2 [1]): inactive
